Insulin prom act: activators of insulin promoter-driven GFP, primary screen, imaging, TRM-6 cells, eGFP reporter, cell count | plate-scaled: unstimulated 0, stimulated control 100 | activation, % at 2 µM | 0.81% of 130,000 active;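 active means activation at 2 µM above a set limit, confirmed on inspection of the cell images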;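 further: share of cells whose green reporter signal exceeds an intensity cutoff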
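Test system: human fetal islet-derived TRM-6 cells with tamoxifen-inducible insulin promoter–eGFP reporter. Compound dosing: 2 µM final, single concentration. Incubation: tamoxifen pre-incubation 15 h overnight, then compound exposure 48 h at 37 °C. Signal: fixed-cell fluorescence microscopy, eGFP plus Hoechst.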
Each line names hits and unclear results; the compound was inactive in the other large screens. Only a selection was taken, and hits are over-represented in it overall.

Cc1cc(C)n2nc(CCc3ccccc3)nc2n1	none
N#Cc1c(NC(=S)NC(=O)c2ccccc2)sc2c1CCN(CCc1ccccc1)C2	Insulin prom act 270
CCOC(=O)CCN(Cc1sccc1C)S(=O)(=O)c1ccc(F)cc1	Insulin prom act 77
CC(C)(C)NC(=O)/C=C/c1ccc(C(F)(F)F)cc1	Insulin prom act 322
CCC(=O)Nc1nc(C)nc(C)c1C(C)=O	none
CCN(CC)CCOc1ccc(/C(=C(/Cl)c2ccccc2)c2ccccc2)cc1	Insulin prom act 280
COc1ccccc1N1CCN(S(=O)(=O)c2ccc3c(c2)n(C)c(=O)n3C)CC1	none
COC(=O)C1=C(C)NC(=S)NC1c1ccc(-c2cccc(Cl)c2)o1 (stereo unspecified)	none
COc1ccccc1NC(=O)CSc1nnc(-c2ccco2)n1Cc1ccco1	none
O=C(CN1CCCCC1)Nc1ccc(S(=O)(=O)N2CCOCC2)cc1	none
Cc1ccc(C(=O)N2CCN(c3ncccn3)CC2)o1	none
CCOC(=O)c1cccc(NC(=O)Cn2c(CC(=O)N3CCCC3)nc3ccccc32)c1	none
CCCCC(C(=O)O)C(C)CC(=O)NNC(=O)c1ccco1 (stereo unspecified)	none
CCCn1c(Nc2ccccc2)nc2ccccc21	none
Cc1sc(NC(=O)c2ccccc2F)c(CN2CCCCC2)c1C	Insulin prom act 485
Cc1cc(C)c(OCCN2C(=O)NC(C)(C)C2=O)c(Cl)c1	none
O=C(Cc1c(F)cccc1Cl)N1CCCC1	Insulin prom act 557
CNS(=O)(=O)c1cccc(C(=O)OCC(=O)Nc2ccccc2OC(F)F)c1	none
COc1ccc(-c2nsc(SCC(=O)Nc3cc(C)on3)n2)cc1	none
CCOC(=O)c1c(-c2ccncc2)csc1N	Insulin prom act 460
CCCN1C(=O)/C(=C/c2ccc(N3CCCC3)c(C)c2)NC1=S	Insulin prom act 92
COc1cccc(C(=O)Nc2ccc(Cl)c(C(F)(F)F)c2)c1	none
COC(=O)c1ccc(NC(=O)COc2ccc(S(=O)(=O)NC(C)(C)C)cc2)cc1	Insulin prom act 442.9
C#CCn1c(S(=O)(=O)Cc2ccc(OC)cc2)nc(-c2ccccc2)c1-c1ccccc1	none
CCOC(=O)c1cc(C(C)(C)C)oc1CNC(=O)c1c(C)oc2c1CCCC2	Insulin prom act 493.3
CCCc1ccccc1OCCNC(=O)c1cc(=O)n(C)c(=O)n1C	none
O=C(CCC1CCCC1)Nc1ccc([N+](=O)[O-])cn1	none
Cc1ccc(NC(=O)N(Cc2nc3ccccc3c(=O)[nH]2)Cc2cccs2)cc1	none
CCOC(=O)CCC(=O)c1c(C)oc2ccc(OC)cc12	none
COC(=O)CN1C(=S)N(Cc2ccccc2)C(=O)C1CC(=O)Nc1ccc(OC)cc1 (stereo unspecified)	none
COc1ccc([N+](=O)[O-])cc1NC(=O)COC(=O)C=C(C)C	none
O=[N+]([O-])c1cc(C(F)(F)F)ccc1N1CCN(S(=O)(=O)c2ccc3ccccc3c2)CC1	none
O=[N+]([O-])c1ccc(OCc2cnc(Cl)s2)cc1	Insulin prom act 239.5
Cc1cc(C(=O)CSc2nnc(N)s2)c(C)n1CCc1ccc(F)cc1	none
COc1cccc(/C=C/C(=O)c2ccc[nH]2)c1	none
Cc1c(O)cc2n(c1=O)-c1ccccc1C2(C)C	none
CC(C)CN1C(=O)/C(=C/c2cccs2)NC1=S	Insulin prom act 431
CCc1ccccc1N(CC(=O)NCc1ccco1)C(=O)c1snc(C(N)=O)c1N	Insulin prom act 163.6
CCN(CC)S(=O)(=O)c1ccc(OC)c(NC(=S)Nc2cccc(C)c2)c1	none
COC(=O)c1sccc1NC(=O)CN1CCN(c2ccc(F)cc2)CC1	none
COc1cc(CCC(=O)Nc2ccc(Cl)c(C(F)(F)F)c2)cc(OC)c1OC	Insulin prom act 276.9
Cc1cccc(N2CCN(c3nc4ccc(Cl)cc4n4cnnc34)CC2)c1C	none
CCCN1C(=O)/C(=C/c2ccncc2)SC1=S	none
CC(=O)CSc1nnc(-c2cnccn2)n1-c1ccccc1	none
Cc1cc(C(=O)CSc2nnc(-c3ccc(F)cc3)o2)c(C)n1CC1COc2ccccc2O1 (stereo unspecified)	none
Cc1csc(SCc2nc3sc4c(c3c(=O)[nH]2)CCC4)n1	none
CCOc1ccc(-n2c(Cc3cc(=O)[nH]c(=O)[nH]3)nnc2SCC(=O)Nc2nnc(C)s2)cc1	none
Cc1cc2nc(SCC(=O)N(C)C)c3c(c2cc1C)CCCC3	none
CCNCc1ccccc1OCc1ccccc1	none
C/C(=N\Nc1ccc(C(F)(F)F)cc1[N+](=O)[O-])C1CC1	none
O=C(c1ccc(Br)o1)N1CCN(c2ncccn2)CC1	none
CC1(C(=O)NCc2cccnc2)CCC(=O)N1Cc1cccs1 (stereo unspecified)	none
CCN1C(=O)CC(C(=O)OC)=C1C	none
c1ccc(-c2cc(-c3nnc4n3N=C(c3ccc5ccccc5c3)CS4)[nH]n2)cc1	none
CCOc1ccc(OCC)c(S(=O)(=O)NCc2cccnc2)c1	none
COc1cccc(/C=N/NC(=O)C(=O)N/N=C/c2cccc(OC)c2OC)c1OC	none
Cc1cc(C(=O)C(=O)O)c(C)n1-c1ccc(Cl)cc1	none
CCC(C)/C(C)=N/NC(=O)c1ccc(COc2ccc(Cl)c(C)c2)cc1 (stereo unspecified)	none
COc1cccc(-c2nnc(SCC(=O)NCc3ccc4c(c3)OCO4)n2Cc2ccco2)c1	none
Cc1ccc(NC(=O)C2CCN(S(=O)(=O)c3c(C)[nH]c(=O)[nH]c3=O)CC2)cc1	none
CCc1nnc(NC(=O)CN2CCN(c3nc(-c4ccccc4)cs3)CC2)s1	none
CC1=CC(C)(C)N(C(=O)CSc2nncn2C)c2ccccc21	Insulin prom act 631
CCc1nc(N)c(C#N)c(-c2cccc3ccccc23)c1C	none
CC/C(=C/c1sc2ccccc2[n+]1CC)SC	none
CC[n+]1c(C=C2C=C(C)OC(C)=C2)sc2ccccc21	Insulin prom act 809
CN=C(Nc1ccc(Cl)cc1)c1ccc(C(F)(F)F)cc1	none
N/C(COc1ccccc1)=N\NS(=O)(=O)c1ccccc1	none
COC(=O)c1nn(-c2ccc(C)cc2)c2nnc(Cc3ccccc3)c(=O)n12	none
O=C(Cn1nc(C(F)(F)F)c2c1CCC2)NC1CCCCC1	none
COC(=O)c1ccc(NC(=O)COc2ccc(S(=O)(=O)NC(C)C)cc2)cc1	none
Cc1cc(C)n2c(Br)c(CN3CCCC(C)C3)nc2n1 (stereo unspecified)	none
CC(C)CCN1C(=O)c2ccccc2C1C(=O)NCc1cccnc1 (stereo unspecified)	none
C=CCOc1ccc(C2CC(C)=NN2c2ccccc2)cc1 (stereo unspecified)	none
C=CCN1C=CC(=C/C=C(/C#N)C(=O)OCC)C=C1	Insulin prom act 163
CCN(CC)c1ccc(NC(=O)c2ccc3c(c2)c(C)c(C)n3C)cc1	none
COc1ccc(/C=N/NC(=O)C(=O)N2CCN(c3ccccc3OC)CC2)cc1	none
CN(C)c1nc(N)nc(CSc2nnnn2-c2ccc(F)cc2)n1	none
CCOC(=O)c1cc(C)n(CCCN2CCOCC2)c1C	Insulin prom act 86
Cc1ccc(NC(=O)CSCC#N)cc1	Insulin prom act 83
Cc1cccc(-c2n[nH]c(=S)n2/N=C/c2ccc(C)s2)c1	none
CCC(C)NC(=O)CSc1nnc(-c2cc(-c3cccs3)nc3ccccc23)o1 (stereo unspecified)	none
Cc1cc2cc(CNC(=O)Nc3ccccc3)ccc2[nH]1	none

Compound activity: PubChem, Columbia University Molecular Screening Center
